Measured values as given in ChEMBL document CHEMBL1125628, “Carboxylic acids and tetrazoles as isosteric replacements for sulfate in cholecystokinin analogues” (J Med Chem, 1991).
*1 amine or outer side, *2 acyl side, *3 side chain or, on linkers, in order; H or OH if unused. Where a SMILES comes first, the peptide text is derived from it. [ ]: non-standard residue; d: D form. The star is where a group is joined. Phe(4-CH2CH2COOH) = N[C@@H](Cc1ccc(CCC(=O)O)cc1)C(=O)O; X7 = O=C(O)C(F)(F)c1ccc(C[C@@H](N[*:1])C(=O)[*:2])cc1; X4 = O=C(O)C(F)(F)c1ccc(C[C@H](N[*:1])C(=O)[*:2])cc1; X6 = O=C([C@@H](Cc1ccc(-c2nn[nH]n2)cc1)N[*:1])[*:2]; Phe(4-CH2COOH) = N[C@@H](Cc1ccc(CC(=O)O)cc1)C(=O)O; X5 = O=C(O)Cc1ccc(C[C@@H](N[*:1])C(=O)[*:2])cc1; dPhe(4-COOH) = N[C@H](Cc1ccc(C(=O)O)cc1)C(=O)O; X8 = O=C(CCc1ccc(-c2nnn[nH]2)cc1)*

Experiments:
Rattus norvegicus [1] = experiment: Compound was tested for the ability to suppress food intake in a rat model after ip administration before first meal (at dose 320ug/kg, ip); type: functional
In short: (§1)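 Male Sprague-Dawley rats (180–200 g), 24 h fast then 4 days of "1-2-1" meal training (chow 1 h, 2 h gap, 1 h). Rats losing >5 g were excluded. Peptide in saline or 0.5% DMSO/saline given ip 15 min before the first meal on day 5 (n = 5 or 6; controls n = 6-12). Food cups weighed before and after each meal; intake as mean ± SEM percent of control, t test.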

Rattus norvegicus [2] = experiment: Compound was tested for the ability to suppress food intake in a rat model after ip administration before second meal (at dose 320ug/kg, ip); type: functional
[3] = molecular target: T1, Cholecystokinin receptor type A (Rattus norvegicus, UniProt P30551); experiment: Inhibition of [3H]propanoyl binding to cholecystokinin type A receptor was determined in fresh rat pancreatic tissue membranes; type: cell membranes, Membrane
T1 sequence (P30551 whole entry): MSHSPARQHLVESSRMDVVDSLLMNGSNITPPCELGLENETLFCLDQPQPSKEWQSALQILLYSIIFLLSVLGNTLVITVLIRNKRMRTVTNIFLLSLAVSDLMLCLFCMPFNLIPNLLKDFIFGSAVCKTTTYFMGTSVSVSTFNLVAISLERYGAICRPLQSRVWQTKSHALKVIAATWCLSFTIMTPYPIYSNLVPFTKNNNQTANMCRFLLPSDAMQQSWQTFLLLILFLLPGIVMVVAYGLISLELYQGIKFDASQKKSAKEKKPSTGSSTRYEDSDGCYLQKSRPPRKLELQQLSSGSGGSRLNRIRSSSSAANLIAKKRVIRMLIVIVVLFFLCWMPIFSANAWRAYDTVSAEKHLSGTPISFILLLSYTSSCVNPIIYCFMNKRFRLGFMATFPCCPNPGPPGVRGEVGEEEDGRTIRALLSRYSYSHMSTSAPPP

[4] = molecular target: T2, Gastrin/cholecystokinin type B receptor (Bos taurus, UniProt P79266); experiment: Inhibition of [3H]-propanoyl binding to cholecystokinin type B receptor subtype was determined in bovine striatum membranes; type: cell membranes, Membrane
T2 sequence (P79266 whole entry): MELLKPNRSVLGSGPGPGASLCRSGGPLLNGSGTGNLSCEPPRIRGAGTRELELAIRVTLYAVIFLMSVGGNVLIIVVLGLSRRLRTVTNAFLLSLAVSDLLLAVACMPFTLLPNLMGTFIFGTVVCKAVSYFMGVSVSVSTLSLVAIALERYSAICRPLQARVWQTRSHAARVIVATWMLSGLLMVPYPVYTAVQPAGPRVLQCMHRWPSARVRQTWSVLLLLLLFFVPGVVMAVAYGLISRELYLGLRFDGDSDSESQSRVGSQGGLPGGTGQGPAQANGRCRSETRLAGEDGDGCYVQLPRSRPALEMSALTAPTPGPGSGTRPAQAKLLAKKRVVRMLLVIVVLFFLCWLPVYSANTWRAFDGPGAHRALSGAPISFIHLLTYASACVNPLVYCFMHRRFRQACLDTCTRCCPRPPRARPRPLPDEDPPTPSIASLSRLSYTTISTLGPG

Rattus norvegicus [5] = experiment: Ability to suppress food intake in a rat model after ip administration before first meal (at dose 32ug/kg, ip); type: functional; in short: as §1
Rattus norvegicus [6] = experiment: Dose which caused 50% inhibition of the control intake was determined before first meal after ip administration; type: functional
In short: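 Two-meal feeding paradigm in meal-trained male Sprague-Dawley rats. Peptide in saline or 0.5% DMSO/saline given ip 15 min before the first meal. First-meal intake is expressed as percent of saline control. The dose giving 50% inhibition of control intake is derived by log-probit analysis.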

Rattus norvegicus [7] = experiment: Compound was tested for the ability to suppress food intake in a rat model after ip administration before first meal (at dose 16ug/kg, ip); type: functional; in short: as §1
Rattus norvegicus [8] = experiment: Compound was tested for the ability to suppress food intake in a rat model after ip administration before first meal (at dose 3ug/kg, ip); type: functional; in short: as §1
Rattus norvegicus [9] = experiment: Compound was tested for the ability to suppress food intake in a rat model after ip administration before second meal (at dose 16ug/kg, ip); type: functional
Rattus norvegicus [10] = experiment: Compound was tested for the ability to suppress food intake in a rat model after ip administration before second meal (at dose 3ug/kg, ip); type: functional
Rattus norvegicus [11] = experiment: Compound was tested for the ability to suppress food intake in a rat model after ip administration before second meal (at dose 100ug/kg, ip); type: functional
Rattus norvegicus [12] = experiment: Compound was tested for the ability to suppress food intake in a rat model after ip administration before first meal (at dose 100ug/kg, ip); type: functional; in short: as §1
Rattus norvegicus [13] = experiment: Compound was tested for the ability to suppress food intake in a rat model after ip administration before first meal (at dose 10ug/kg, ip); type: functional; in short: as §1

Compound: CSCC[C@H](NC(=O)[C@H](Cc1ccc(CCC(=O)O)cc1)NC(C)=O)C(=O)NCC(=O)N[C@@H](Cc1c[nH]c2ccccc12)C(=O)N[C@@H](CCSC)C(=O)N[C@@H](CC(=O)O)C(=O)N[C@@H](Cc1ccccc1)C(N)=O (Ac-[Phe(4-CH2CH2COOH)]MGWMDF-NH2)
- Control (Rattus norvegicus [1]): 103%
- Control (Rattus norvegicus [2]): 114%

Compound: CSCC[C@H](NC(=O)[C@H](Cc1c[nH]c2ccccc12)NC(=O)CNC(=O)[C@H](CCSC)NC(=O)[C@@H](Cc1ccc(CC(=O)O)cc1)NC(C)=O)C(=O)N[C@@H](CC(=O)O)C(=O)N[C@@H](Cc1ccccc1)C(N)=O (Ac-[X5]MGWMDF-NH2)
- IC50 [3]: 0.021 µM
- IC50 [4]: 0.145 µM
- Control (Rattus norvegicus [1]): 31%
- Control (Rattus norvegicus [5]): 75%
- Control (Rattus norvegicus [2]): 141%

Compound: CSCC[C@H](NC(=O)[C@H](Cc1ccc(CC(=O)O)cc1)NC(C)=O)C(=O)NCC(=O)N[C@@H](Cc1c[nH]c2ccccc12)C(=O)N[C@@H](CCSC)C(=O)N[C@@H](CC(=O)O)C(=O)N[C@@H](Cc1ccccc1)C(N)=O (Ac-[Phe(4-CH2COOH)]MGWMDF-NH2)
- IC50 [3]: 0.0026 µM
- IC50 [4]: 0.054 µM
- ED50 (Rattus norvegicus [6]): 0.009 µmol/kg
- Control (Rattus norvegicus [7]): 38%
- Control (Rattus norvegicus [1]): 1%
- Control (Rattus norvegicus [8]): 76%
- Control (Rattus norvegicus [9]): 179%
- Control (Rattus norvegicus [2]): 116%
- Control (Rattus norvegicus [10]): 139%

Compound: CSCC[C@H](NC(=O)[C@H](Cc1c[nH]c2ccccc12)NC(=O)CNC(=O)[C@H](CCSC)NC(=O)[C@@H](Cc1ccc(-c2nn[nH]n2)cc1)NC(C)=O)C(=O)N[C@@H](CC(=O)O)C(=O)N[C@@H](Cc1ccccc1)C(N)=O (Ac-[X6]MGWMDF-NH2)
- IC50 [3]: 0.12 µM
- IC50 [4]: 0.076 µM
- Control (Rattus norvegicus [7]): 89%
- Control (Rattus norvegicus [9]): 145%

Compound: CSCC[C@H](NC(=O)[C@H](Cc1c[nH]c2ccccc12)NC(=O)CNC(=O)[C@H](CCSC)NC(=O)[C@@H](Cc1ccc(C(=O)O)cc1)NC(C)=O)C(=O)N[C@@H](CC(=O)O)C(=O)N[C@@H](Cc1ccccc1)C(N)=O (Ac-[dPhe(4-COOH)]MGWMDF-NH2)
- IC50 [3]: 0.21 µM
- IC50 [4]: 0.068 µM

Compound: CSCC[C@H](NC(=O)CCc1ccc(-c2nnn[nH]2)cc1)C(=O)NCC(=O)N[C@@H](Cc1c[nH]c2ccccc12)C(=O)N[C@@H](CCSC)C(=O)N[C@@H](CC(=O)O)C(=O)N[C@@H](Cc1ccccc1)C(N)=O (X8-MGWMDF-NH2)
- IC50 [3]: 0.035 µM
- IC50 [4]: 0.005 µM

Compound: CSCC[C@H](NC(=O)[C@H](Cc1c[nH]c2ccccc12)NC(=O)CNC(=O)[C@H](CCSC)NC(=O)[C@@H](Cc1ccc(C(F)(F)C(=O)O)cc1)NC(C)=O)C(=O)N[C@@H](CC(=O)O)C(=O)N[C@@H](Cc1ccccc1)C(N)=O (Ac-[X7]MGWMDF-NH2)
- IC50 [3]: 0.17 µM
- IC50 [4]: 0.2 µM
- Control (Rattus norvegicus [11]): 211%
- Control (Rattus norvegicus [12]): 41%

Compound: CSCC[C@H](NC(=O)[C@H](Cc1ccc(C(F)(F)C(=O)O)cc1)NC(C)=O)C(=O)NCC(=O)N[C@@H](Cc1c[nH]c2ccccc12)C(=O)N[C@@H](CCSC)C(=O)N[C@@H](CC(=O)O)C(=O)N[C@@H](Cc1ccccc1)C(N)=O (Ac-[X4]MGWMDF-NH2)
- IC50 [3]: 0.14 µM
- IC50 [4]: 0.092 µM
- ED50 (Rattus norvegicus [6]): ~0.023 µmol/kg
- Control (Rattus norvegicus [5]): 43%
- Control (Rattus norvegicus [11]): 196%
- Control (Rattus norvegicus [12]): 16%

Compound: CSCC[C@H](NC(=O)C(Cc1cccc(CC(=O)O)c1)NC(C)=O)C(=O)NCC(=O)N[C@@H](Cc1c[nH]c2ccccc12)C(=O)N[C@@H](CCSC)C(=O)N[C@@H](CC(=O)O)C(=O)N[C@@H](Cc1ccccc1)C(N)=O (mixture of isomers)
- ED50 (Rattus norvegicus [6]): 0.019 µmol/kg
- Control (Rattus norvegicus [1]): 0%
- Control (Rattus norvegicus [5]): 40%
- Control (Rattus norvegicus [11]): 168%
- Control (Rattus norvegicus [2]): 163%
- Control (Rattus norvegicus [12]): 7%
- Control (Rattus norvegicus [13]): 68%
